Experimental findings from ChEMBL document CHEMBL2311378, “Synthesis and biological activity against Trypanosoma cruzi of substituted 1,4-naphthoquinones” (Eur J Med Chem, 2013) are described below.

In test [1] the test system is Trypanosoma cruzi. Description: Antitrypanosomal activity against Trypanosoma cruzi Y bloodstream trypomastigotes isolated from infected Swiss mouse blood assessed as lysis level at 32.0 uM after 24 hrs. Format: functional.
Test [2] deals with Trypanosoma cruzi. Description: Antitrypanosomal activity against Trypanosoma cruzi Y bloodstream trypomastigotes isolated from infected Swiss mouse blood assessed as lysis level after 24 hrs. Format: functional, organism-based. A digest of the protocol:
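Infected mouse blood diluted with healthy mouse blood to 10⁶ trypomastigotes ml⁻¹. Compounds dissolved in DMSO, added to the blood, and incubated at 4 °C for 24 h. Remaining trypomastigotes were counted. Run in triplicate alongside DMSO and crystal violet controls. IC50 is the concentration lysing 50% of parasites.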

Test [3] deals with Trypanosoma cruzi. Description: Antitrypanosomal activity against Trypanosoma cruzi Y bloodstream trypomastigotes isolated from infected Swiss mouse blood assessed as lysis level at 8.0 uM after 24 hrs. Format: functional.
The test system of test [4] is Trypanosoma cruzi. Description: Antitrypanosomal activity against Trypanosoma cruzi Y bloodstream trypomastigotes isolated from infected Swiss mouse blood assessed as lysis level at 0.5 uM after 24 hrs. Format: functional.
Test [5] concerns Trypanosoma cruzi. Description: Antitrypanosomal activity against Trypanosoma cruzi Y bloodstream trypomastigotes isolated from infected Swiss mouse blood assessed as lysis level at 2.0 uM after 24 hrs. Type of test: functional.

One may read the IC50 as the concentration needed to halve the response being measured.

As to `CCCCCCCC/C=C/CCCCCCCC1=C(O)C(=O)c2ccccc2C1=O`, the Activity is reported as 57.6% in test [1], 51.3% in test [3], 13.1% in test [4] and 22.5% in test [5]. In test [2], the concentration for half-maximal inhibition (IC50) stood at 10.6 µM.

Consider `CCCCCCCC/C=C/CCCCCCCC1=C(C)C(=O)c2ccccc2C1=O`, for which the Activity is reported as 34% in test [1], 35.1% in test [3], 27.2% in test [4] and 25.1% in test [5]. For the same molecule, in test [2], the IC50 was found to be 32.6 µM.

Regarding `CCCCCCCC/C=C/CCCCCCCC1=CC(=O)c2ccccc2C1=O`, the Activity was 49.2% in test [1], 46.1% in test [3], 37.2% in test [4] and 45.5% in test [5]. For the same molecule, in test [2], the half-maximal inhibitory concentration (IC50) turned out to be 8.1 µM.

For the molecule `CCCCC/C=C\C/C=C/CCCCCCCC1=C(O)C(=O)c2ccccc2C1=O`, the Activity is on record as 50.8% in test [1], 42.9% in test [3], 44.5% in test [4] and 47.6% in test [5]. The IC50 in test [2] worked out at 7.8 µM.

On to `CCCCC/C=C/C/C=C/CCCCCCCC1=C(C)C(=O)c2ccccc2C1=O`, for which the Activity in test [1] is recorded as 44.5%; in test [3] it was 47.1%; in test [4] it was 15.2%; in test [5], 25.6%. The half-inhibitory concentration (IC50) in test [2] was determined as 16.9 µM.

In the case of `CCCCC/C=C/C/C=C/CCCCCCCC1=CC(=O)c2ccccc2C1=O`, the Activity in test [1] amounted to 49.2%; in test [3] it was 30.9%; in test [4], 0%; in test [5], 7.8%. Further, in test [2], the IC50 was 26.4 µM.

For `CCCCCCCC1=C(CCCCCCC)C(=O)c2ccccc2C1=O`, the Activity in test [1] is 18.3%; in test [3] it was 10.6%; in test [4] it was 8.1%; in test [5], 8.9%. Moreover, the IC50 in test [2] turned out to be 124 µM.

In the case of `O=C1C(CCCCc2ccccc2)=C(CCCCc2ccccc2)C(=O)c2ccccc21`, the Activity in test [1] was determined as 44%; in test [3] it was 35.1%; in test [4], 3%; in test [5], 21.5%. Also, the 50% inhibitory concentration (IC50) in test [2] was 25.1 µM.

For the molecule `COc1ccc(C(CC(=O)O)C2=C(C)C(=O)c3ccccc3C2=O)cc1` (racemic), the Activity in test [1] was found to be 55%; in test [3] it was 34%; in test [4] it was 12%; in test [5], 24.6%. Further, the IC50 in test [2] is 17.4 µM.

With `COc1ccc(C(CC(=O)O)C2=CC(=O)c3ccccc3C2=O)cc1` (racemic), the Activity in test [1] was 38.7%; in test [3] it was 14.1%; in test [4] it was 0%; in test [5] it was 10.5%. Also, in test [2], the IC50 was 48.5 µM.

On to `CN(C)c1ccc(C(=C2C=CC(=[N+](C)C)C=C2)c2ccc(N(C)C)cc2)cc1` [GENTIAN VIOLET], for which, in test [2], the IC50 stood at 31 µM.

Consider `O=C1C=C(O)C(=O)c2ccccc21` [LAWSONE], for which, in test [2], the IC50 is more than 2500 µM.
